Reference: PMC11078769 (Heliyon, 2024)

Legend:
[1] = tested on: L. monocytogenes ATCC 19115; assay: Inhibition of biofilm formation, crystal violet; type: cell-based, Listeria monocytogenes; settings: sodium lactate at 5 % (positive control); 37 °C, 24 h, crystal violet A570
Outline: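 Test compound stock mixed with L. monocytogenes at 10^6 CFU/mL to final 2, 4 and 8 μg/mL, grown in microplate wells. Phosphate buffer (pH 7.0) served as negative control. Planktonic cells removed, wells washed twice with phosphate buffer, then stained 30 min with 0.1 % crystal violet and rinsed. Bound dye eluted with 95 % ethanol. Run in triplicate.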

[2] = tested on: CCDC18Co human cells; settings: 0.27 to 27 μmol/L; cited from earlier work
[3] = tested on: defibrinated erythrocytes; settings: enterocin AS-48 at 5–20 μmol/L; cited from earlier work
[4] = tested on: MCF10A human cells; settings: 0.27 to 27 μmol/L; cited from earlier work
[5] = tested on: L. monocytogenes; settings: as reported; cited from earlier work

CC(O)C(=O)[O-].[Na+] (centres unmarked) [sodium lactate]
inhibition rate of biofilm formation [1]: 54.36%

enterocin AS-48
Cytotoxicity [2]: no cytotoxicity
percent hemolysis [3]: 3%–22.6
Cytotoxicity [4]: no cytotoxicity
MIC [5]: 0.1 µg/mL
